# Measured values from PubChem BioAssay.
# The source made the active and inactive calls.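 The calls were made as follows, unless noted: active = GFP response above 150% of the DMSO level; inconclusive = fewer than 70 events counted for a yeast strain; inactive = the rest.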
# Assays:
# [1] = RPL19A-GFP modulators, yeast TOR pathway, confirmation, cell-based, S. cerevisiae, flow cytometry, cherry picks, mother/daughter gates (AID 2270;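 active = GFP response below 50% of the DMSO control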); settings: S. cerevisiae RPL19A-GFP strain, 3 h, at 10 µM, stronger effect = lower value, 100 = same GFP as DMSO wells
# [2] = LAP4-GFP expression modulators in yeast, confirmation, cell-based, cherry picks, flow cytometry, mother/daughter gates (AID 2271;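 active = GFP response above 150% of the DMSO control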;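 also: ratio of sample to DMSO plate mean so 100% equals DMSO level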); settings: S. cerevisiae LAP4-GFP strain, 3 h, at 10 µM, stronger effect = higher value, 100 means same as DMSO control
# Procedure, shortened: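 System: Alexa 633-stained baker's yeast GFP-fusion strain; quantity: 0.2 OD600 cells; timing: compound exposure 3 h at 30 °C, end-over-end rotation; detection: HT flow cytometry, GFP fluorescence channel; measure: per-gate (all, mother, daughter) GFP response vs DMSO; control set: DMSO-only negative wells, rapamycin 400 ng/mL positive wells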
# [3] = modulators of MEP2-GFP levels in yeast, confirmation, S. cerevisiae, flow cytometry GFP, cherry picks (AID 2272;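 active = GFP response above 150% of the DMSO control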;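 also: ratio of well signal to plate DMSO mean so 100% equals DMSO level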); settings: S. cerevisiae MEP2-GFP strain, 3 h, at 10 µM, stronger effect = higher value
# [4] = AGP1-GFP expression modulators, hit retest, confirmation, cell-based, flow cytometry, S. cerevisiae, cherry picks (AID 2273);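 also: median GFP channel fluorescence over the whole cell population gate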; settings: S. cerevisiae AGP1-GFP strain, 3 h, at 10 µM
# [5] = modulators of CIT2-GFP expression in yeast, confirmation, S. cerevisiae, GFP fusion, cherry picks, mother/daughter gates (AID 2274); settings: S. cerevisiae CIT2-GFP strain, flow cytometry, 3 h, at 10 µM, stronger effect = higher value
# [6] = measured here: daughter cell gate
# [7] = measured here: mother cell gate
# [8] = measured here: daughter cell gate response
# [9] = measured here: mother cell gate response
Compound,GFP response vs DMSO [1],"GFP response vs DMSO [1, 6]","GFP response vs DMSO [1, 7]",GFP response relative to DMSO [2],"GFP response relative to DMSO [2, 8]","GFP response relative to DMSO [2, 9]",GFP response vs DMSO [3],"GFP response, % of DMSO [4]","GFP response, % of DMSO [5]","GFP response, % of DMSO [5, 6]","GFP response, % of DMSO [5, 7]"
Cc1cc(=O)[nH]c(-n2nc(C)cc2C)n1,98% (inactive),99.1%,97.8%,101% (inactive),101%,100%,105% (inactive),99.8% (inactive),94.4% (inactive),97.4%,91.9%
O=C(CCc1nc(-c2ccccc2)no1)Nc1cc(C(F)(F)F)ccc1Cl,105% (inactive),105%,103%,91.9% (inactive),91%,92%,105% (inactive),102% (inactive),112% (inactive),108%,110%
COc1cccc(NC(=O)c2ccc3c(c2)CCCC3)c1,101% (inactive),98.4%,102%,96.2% (inactive),97.2%,99.3%,97.8% (inactive),90.6% (inactive),103% (inactive),101%,102%
O=C(c1c(F)cccc1F)N1CCN(c2ccccc2F)CC1,99.4% (inactive),99.1%,98.4%,103% (inactive),102%,103%,100% (inactive),92.1% (inactive),107% (inactive),106%,106%
Cc1ccn2c(NC3CCCCC3)c(C)nc2c1,99.4% (inactive),100%,99.6%,95.7% (inactive),95.9%,96.2%,99% (inactive),99% (inactive),98.8% (inactive),101%,96.8%
COc1cc(/C=C2/C(=O)ON=C2c2ccccc2)ccc1O,105% (inactive),108%,100%,105% (inactive),108%,102%,121% (inactive),107% (inactive),125% (inactive),132%,112%
Cc1ccc(/C(N)=N/OC(=O)c2ccc(F)cc2)cc1,102% (inactive),102%,99.2%,128% (inactive),111%,129%,108% (inactive),76.8% (inactive),134% (inactive),121%,133%
COc1ccccc1Oc1ccc(S(=O)(=O)N2CCCC2)cc1,102% (inactive),100%,103%,91.4% (inactive),91%,95.2%,95.7% (inactive),93.5% (inactive),93.9% (inactive),94.8%,92.3%
C/C(CC(=O)Nc1cc(C)ccn1)=N\NC(=O)c1cccc(F)c1,98.6% (inactive),97.5%,98.7%,97.4% (inactive),97.2%,99.3%,100% (inactive),94.1% (inactive),93.9% (inactive),94.8%,93.4%
COc1ccc(N2C(=O)c3cccc4cccc(c34)C2=O)nn1,98% (inactive),97.3%,98.7%,89% (inactive),91%,91.1%,97.8% (inactive),98% (inactive),92.6% (inactive),93.2%,91.2%
COC(=O)c1ccc(C2Nc3cccc4cccc(c34)N2)cc1,105% (inactive),102%,106%,129% (inactive),123%,133%,103% (inactive),92.8% (inactive),93% (inactive),90.2%,93.2%
O=C(NNC(=S)NC(=O)C12CC3CC(CC(C3)C1)C2)c1ccncc1,109% (inactive),115%,106%,137% (inactive),125%,136%,112% (inactive),97.3% (inactive),115% (inactive),124%,106%
CC(NCCS(=O)(=O)c1ccc(Cl)cc1)c1cccc(Cl)c1 (stereo not drawn),95.1% (inactive),96.4%,94%,97.7% (inactive),96%,99.5%,106% (inactive),98.2% (inactive),97.2% (inactive),97.6%,98.2%
O=C(O)CCc1ccc(-c2ccc(Br)cc2)o1,99.4% (inactive),92.2%,97%,137% (inactive),119%,129%,99% (inactive),86.6% (inactive),84.3% (inactive),81.2%,82.1%
CCOc1ccc2ccccc2c1C(=O)N1CCN(c2ccccc2)CC1,97.8% (inactive),98.4%,96.3%,105% (inactive),105%,105%,99.3% (inactive),98.4% (inactive),93.1% (inactive),94%,93.8%
O=C(c1ccccc1)N1CCN(c2ccccc2F)CC1,101% (inactive),102%,99.6%,105% (inactive),104%,96.4%,103% (inactive),99.1% (inactive),95.8% (inactive),97.6%,90.4%
CC(C)C(=O)Nc1ccc(NC(=O)c2cc3ccccc3o2)cc1,99.6% (inactive),100%,98.6%,102% (inactive),101%,102%,99.3% (inactive),99.1% (inactive),100% (inactive),97.6%,100%

Compound,GFP response vs DMSO [1],"GFP response vs DMSO [1, 6]","GFP response vs DMSO [1, 7]",GFP response relative to DMSO [2],"GFP response relative to DMSO [2, 8]","GFP response relative to DMSO [2, 9]",GFP response vs DMSO [3],"GFP response, % of DMSO [4]","GFP response, % of DMSO [5]","GFP response, % of DMSO [5, 6]","GFP response, % of DMSO [5, 7]"
COc1ccc(CN2CCSc3sccc3C2=O)cc1,93.2% (inactive),90.7%,93.9%,110% (inactive),109%,112%,92.6% (inactive),97.3% (inactive),102% (inactive),103%,102%
Cc1ccc(NC(=O)c2nc(S(=O)(=O)Cc3ccccc3C)ncc2Cl)cc1C,91.6% (inactive),89.6%,91.6%,107% (inactive),107%,107%,103% (inactive),107% (inactive),94.4% (inactive),92.3%,94.9%
COCCN(CCOC)S(=O)(=O)c1ccc(C(=O)Nc2nnc(C)o2)cc1,100% (inactive),100%,101%,99.5% (inactive),97.5%,98.4%,99% (inactive),100% (inactive),102% (inactive),103%,101%
O=C(OCn1ncc(Br)c(Br)c1=O)c1ccc(F)cc1,99.7% (inactive),99.8%,94.8%,210% (active),183%,203%,116% (inactive),106% (inactive),99.3% (inactive),108%,92.1%
COc1cc(CCN2C(=O)c3cccc4cccc(c34)C2=O)c(S(=O)(=O)NCCCO)cc1OC,99.1% (inactive),98.5%,99.7%,95.3% (inactive),96.5%,94.6%,99.5% (inactive),93.6% (inactive),95% (inactive),96.4%,93.3%
CCOC(=O)CNc1c(-c2ccc(O)cc2)nc2ccccn12,98.5% (inactive),99.3%,98%,100% (inactive),104%,98.4%,97.2% (inactive),104% (inactive),101% (inactive),103%,103%
COc1ccc(/C=N\NC(=O)c2cc(OCC(F)(F)F)ccc2OCC(F)(F)F)cc1,93.7% (inactive),97.9%,94%,96.7% (inactive),97.6%,98.3%,102% (inactive),94.8% (inactive),98.3% (inactive),99.1%,95%
Cc1ccc(-c2nnn(CC(=O)N(CC(=O)NC3CCCC3)c3ccc(F)cc3)n2)o1,97.4% (inactive),98.4%,96.8%,97% (inactive),95.9%,96.2%,99% (inactive),104% (inactive),100% (inactive),103%,99.3%
COC(=O)c1ccc(/C=N\NC(=O)c2ccc(C)cc2Cl)cc1,98.6% (inactive),98.9%,96.7%,95.4% (inactive),94.4%,95.1%,102% (inactive),96.4% (inactive),103% (inactive),105%,99.7%
COc1ccc(C(=O)Oc2ccc(/C=N/NC(=O)c3ccccc3OC)cc2[N+](=O)[O-])cc1,102% (inactive),103%,101%,87.2% (inactive),87.8%,86.7%,104% (inactive),101% (inactive),104% (inactive),104%,100%
O=C(c1ccccn1)c1conc1C(=O)c1ccc(Br)cc1,98.2% (inactive),93.9%,102%,204% (active),159%,213%,153% (inactive),105% (inactive),139% (inactive),126%,147%
O=C(NCc1ccncc1)C12CC3CC(CC(Cl)(C3)C1)C2,96.2% (inactive),98.1%,96.8%,97% (inactive),95.9%,96.2%,99% (inactive),99.8% (inactive),105% (inactive),105%,103%
COc1ccc(S(=O)(=O)N2Cc3ccccc3CC2C(=O)O)cc1OC (stereo not drawn),97% (inactive),97%,97.1%,98.8% (inactive),96.5%,98.5%,104% (inactive),102% (inactive),99.3% (inactive),100%,99.1%
Cc1ccc(NC(=S)N/N=C/c2c(C)[nH]c3ccccc23)cc1,97.4% (inactive),97%,97.9%,101% (inactive),93.6%,104%,104% (inactive),90.1% (inactive),104% (inactive),108%,100%
CSC(SC)=C(C#N)C(=O)c1ccccc1,102% (inactive),98.6%,99.8%,128% (inactive),117%,129%,103% (inactive),96.3% (inactive),93% (inactive),92%,93.2%
Cc1ccc(Cl)cc1N1CCN(C(=O)CSc2ccsc2[N+](=O)[O-])CC1,98% (inactive),97.4%,97.8%,97% (inactive),95.9%,96.2%,101% (inactive),99.4% (inactive),100% (inactive),99.2%,99.3%
